Data published in ChEMBL document CHEMBL3525985, “Regiospecificity and stereospecificity of human UDP-glucuronosyltransferases in the glucuronidation of estriol, 16-epiestriol, 17-epiestriol, and 13-epiestradiol” (Drug Metab Dispos, 2013).

How the values were obtained:
Assay type in all cases: ADME
[1] = target: T1, UDP-glucuronosyltransferase 2B17 (Homo sapiens, UniProt O75795); assay: Drug metabolism assessed as recombinant human C-terminal His-tagged UGT2B17-mediated 16-epiestriol-16-glucuronide formation after 15 to 60 mins by Michaelis-Menten equation analysis in presence of UDPGA; details: recombinant enzyme
T1 sequence (O75795 whole entry): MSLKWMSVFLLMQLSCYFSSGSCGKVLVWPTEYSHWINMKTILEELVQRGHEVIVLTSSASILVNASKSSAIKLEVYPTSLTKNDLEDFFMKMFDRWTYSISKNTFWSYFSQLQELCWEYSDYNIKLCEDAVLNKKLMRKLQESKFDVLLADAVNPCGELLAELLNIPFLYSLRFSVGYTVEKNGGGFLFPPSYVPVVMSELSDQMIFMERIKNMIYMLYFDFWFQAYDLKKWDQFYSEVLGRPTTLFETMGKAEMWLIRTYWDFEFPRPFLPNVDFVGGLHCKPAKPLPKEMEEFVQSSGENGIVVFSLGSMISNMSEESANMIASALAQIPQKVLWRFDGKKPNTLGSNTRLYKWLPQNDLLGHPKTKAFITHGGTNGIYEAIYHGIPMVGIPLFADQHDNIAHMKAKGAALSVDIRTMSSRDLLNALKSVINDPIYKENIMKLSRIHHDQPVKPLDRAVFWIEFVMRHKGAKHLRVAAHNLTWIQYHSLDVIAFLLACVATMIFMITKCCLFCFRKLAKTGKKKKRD

[2] = target: T1, UDP-glucuronosyltransferase 2B17; assay: Drug metabolism assessed as recombinant human C-terminal His-tagged UGT2B17-mediated 16-epiestriol-17-glucuronide formation at 5 mg after 5 hrs by NMR spectroscopic analysis in presence of UDPGA
[3] = tested on: Liver microsome; assay: Drug metabolism in human liver microsomes assessed as 16-epiestriol-16-glucuronide formation after 15 to 60 mins by Michaelis-Menten equation analysis in presence of UDPGA
Method in brief: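 Pooled human liver microsomes (30 donors), 0.5 or 10 µg, with alamethicin at 5% of total protein. Incubated with 50 mM phosphate pH 7.4, 10 mM MgCl₂, 5 mM UDPGA and 10% DMSO for 15–60 min at 37°C. Each glucuronide regioisomer quantified by HPLC, in triplicate, with substrate consumption at or below 10%.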

[4] = target: T2, UDP-glucuronosyltransferase 1A10 (Homo sapiens, UniProt Q9HAW8); assay: Drug metabolism assessed as recombinant human C-terminal His-tagged UGT1A10-mediated estriol-3-glucuronide formation after 15 to 60 mins by Michaelis-Menten equation analysis in presence of UDPGA; details: recombinant enzyme
T2 sequence (Q9HAW8 whole entry): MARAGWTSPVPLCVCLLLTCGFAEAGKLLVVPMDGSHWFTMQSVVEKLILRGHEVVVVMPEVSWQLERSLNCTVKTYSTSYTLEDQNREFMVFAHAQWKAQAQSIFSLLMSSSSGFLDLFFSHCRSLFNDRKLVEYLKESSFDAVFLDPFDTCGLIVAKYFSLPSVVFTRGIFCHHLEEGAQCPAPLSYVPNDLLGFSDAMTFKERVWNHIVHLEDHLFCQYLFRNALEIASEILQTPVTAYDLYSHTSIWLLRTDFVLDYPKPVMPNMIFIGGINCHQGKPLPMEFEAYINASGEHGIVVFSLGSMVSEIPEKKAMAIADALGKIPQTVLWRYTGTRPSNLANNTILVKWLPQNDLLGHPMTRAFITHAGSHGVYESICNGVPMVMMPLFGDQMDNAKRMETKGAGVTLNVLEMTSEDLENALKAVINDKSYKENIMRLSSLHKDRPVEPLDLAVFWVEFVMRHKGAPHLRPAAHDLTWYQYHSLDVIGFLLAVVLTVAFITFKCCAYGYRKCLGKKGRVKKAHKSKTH
Method in brief: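 For kinetics, the aglycone ranged from 0.2 to 300 μM in DMSO (10% final) with 5 mM UDPGA, 10 mM MgCl₂ and 50 mM phosphate pH 7.4. Enzyme was UGT-enriched insect cell membranes. Incubation was 15–60 min at 37°C, in triplicate, keeping substrate consumption ≤10%. Products were measured by HPLC and fitted to Michaelis-Menten. Rates were normalized to expression level.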

[5] = target: T3, UDP-glucuronosyltransferase 2B7 (Homo sapiens, UniProt P16662); assay: Drug metabolism assessed as recombinant human C-terminal His-tagged UGT2B7-mediated estriol-16-glucuronide formation after 15 to 60 mins by Michaelis-Menten equation analysis in presence of UDPGA; details: recombinant enzyme
T3 sequence (P16662 whole entry): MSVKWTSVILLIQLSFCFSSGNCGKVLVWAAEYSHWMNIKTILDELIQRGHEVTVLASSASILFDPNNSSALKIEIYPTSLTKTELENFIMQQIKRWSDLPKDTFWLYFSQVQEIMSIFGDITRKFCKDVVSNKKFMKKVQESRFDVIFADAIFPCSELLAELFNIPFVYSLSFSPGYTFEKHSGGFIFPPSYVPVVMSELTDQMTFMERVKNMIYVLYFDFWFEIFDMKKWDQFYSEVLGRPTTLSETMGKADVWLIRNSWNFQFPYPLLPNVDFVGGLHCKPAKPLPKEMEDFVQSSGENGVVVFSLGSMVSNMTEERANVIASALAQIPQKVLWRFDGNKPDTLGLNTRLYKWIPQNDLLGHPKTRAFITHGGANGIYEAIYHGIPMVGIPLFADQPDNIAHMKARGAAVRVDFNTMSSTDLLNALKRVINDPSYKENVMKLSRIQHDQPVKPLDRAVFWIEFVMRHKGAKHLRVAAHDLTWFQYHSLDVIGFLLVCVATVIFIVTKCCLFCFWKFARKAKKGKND
Method in brief: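 Kinetics with His-tagged UGT-enriched insect-cell membranes (5 or 50 µg): aglycone 0.2–300 µM in 10% DMSO, 5 mM UDPGA, 10 mM MgCl₂, 50 mM phosphate pH 7.4, 15–60 min at 37°C. Substrate consumption kept at or below 10%. Glucuronides quantified by HPLC in triplicate, rates normalized to expression, and data fitted to Michaelis-Menten.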

Drug metabolism [1] | Drug metabolism [2] | Km [3] | Vmax [3] | Drug metabolism [4] | Drug metabolism [5] | Compound
5 pmol/min/mg | metabolite_detected | 33 µM | 8011 pmol/min/mg | – | – | C[C@]12CC[C@@H]3c4ccc(O)cc4CC[C@H]3[C@@H]1C[C@H](O)[C@@H]2O [EPIESTRIOL]
– | – | – | – | 840 pmol/min/mg | 1200 pmol/min/mg | C[C@]12CC[C@@H]3c4ccc(O)cc4CC[C@H]3[C@@H]1C[C@@H](O)[C@@H]2O [ESTRIOL]
